# Published values from different studies.
Structure (SMILES),tested on,test,test system,conditions,quantity,value
N#C[C@@]1(n2ccc(N)nc2=O)O[C@H](CO)[C@@H](O)[C@H]1O,Calu-3,cell growth or viability,,,CC50,> 100 µM
COc1ccc(NC(=O)N2CCCCN3[C@H](CN(C)C)[C@H](c4ccc(C#Cc5ccccc5)cc4)[C@@H]3C2)cc1,THP-1,"cell growth or viability, ATP luminescence",,72 h,CC50,2.87 µM
O=C1NC2(CCC2)C(=O)N1c1ccc(F)c(C(F)(F)F)c1,,metabolic stability,"human, liver microsomes",,microsomal CLint,11 µL/min/mg
CC(C)Cc1cn([C@H]2[C@H]([C@H](O)[C@H](O)CO)OC(C(=O)O)=C[C@@H]2O)nn1,,shake flask,aqueous buffer,"2 h, pH 7.4",logD,-0.54
CC1(CC(F)(F)F)NC(=O)N(c2ccc(F)c(C(F)(F)F)c2)C1=O (centres unmarked),,metabolic stability,"human, liver microsomes",,microsomal CLint,< 7 µL/min/mg
CC(C)CCC(=O)N[C@H]1[C@H]([C@H](O)[C@H](O)CO)OC(C(=O)O)=C[C@@H]1O,,shake flask,aqueous buffer,"2 h, pH 7.4",logD,-0.88
CC/C(=C(\c1ccccc1)c1ccc(OCCN(C)C)cc1)c1ccccc1,MCF7,"cell growth or viability, resazurin",,72 h,IC50,18.2 µM
Cc1[nH]c(C)c(S(=O)(=O)Nc2ccc(S(=O)(=O)F)c(Cl)c2)c1C(=O)N1CCC(F)(F)C1,,metabolic stability,"human, liver microsomes",,microsomal CLint,31.7 µL/min/mg
CC(C)(C)[C@H](NC(=O)C(F)(F)F)C(=O)N1C[C@H]2[C@@H]([C@H]1C(=O)N[C@H](C#N)C[C@@H]1CCNC1=O)C2(C)C,Calu-3,cell growth or viability,,,CC50,> 100 µM
Cc1[nH]c(C)c(S(=O)(=O)Nc2ccc(S(F)(F)(F)(F)F)c(Cl)c2)c1C(=O)N1CCC(F)(F)C1,,metabolic stability,"rat, liver microsomes",,microsomal CLint,20.5 µL/min/mg
CC(C)CC(=O)OC[C@H]1O[C@@](C#N)(c2ccc3c(N)ncnn23)[C@H](O)[C@@H]1O,HEp-2,"cell growth or viability, CCK-8",,5 days,CC50,> 100 µM
